Results on 1 compound are retold here after paper PMC12166265 (Clinical Pharmacology and Therapeutics, 2025).

SMILES strings stand for the structures.

One assay concerns the target T1, RFVT3 (Homo sapiens, UniProt Q9NQ40).
T1 sequence (Q9NQ40 1-469): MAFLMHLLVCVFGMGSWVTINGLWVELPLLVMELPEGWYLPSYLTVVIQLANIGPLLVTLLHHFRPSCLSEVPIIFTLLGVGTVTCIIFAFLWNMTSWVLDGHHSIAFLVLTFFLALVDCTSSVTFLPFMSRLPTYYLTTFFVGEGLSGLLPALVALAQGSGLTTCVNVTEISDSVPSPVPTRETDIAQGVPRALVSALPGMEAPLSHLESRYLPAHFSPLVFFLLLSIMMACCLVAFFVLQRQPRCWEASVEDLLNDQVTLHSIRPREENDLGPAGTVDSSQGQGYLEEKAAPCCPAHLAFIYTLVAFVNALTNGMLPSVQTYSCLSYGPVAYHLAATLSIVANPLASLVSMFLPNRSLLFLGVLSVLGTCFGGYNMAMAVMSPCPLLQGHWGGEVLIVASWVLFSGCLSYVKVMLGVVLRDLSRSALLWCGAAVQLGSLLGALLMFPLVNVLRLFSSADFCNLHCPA
It counts as cell-based. Summed up:
(§1)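 HEK293 lines overexpressing the named transporter were grown in DMEM with 10% FBS, 1% penicillin/streptomycin and line-specific selection antibiotics, at 37°C, humidified, 5% CO₂. Cell-based uptake assays measured inhibition of transporter activity.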

For the next assay, the target named is T2, BCRP (Homo sapiens, UniProt Q9UNQ0).
T2 sequence (Q9UNQ0 1-655): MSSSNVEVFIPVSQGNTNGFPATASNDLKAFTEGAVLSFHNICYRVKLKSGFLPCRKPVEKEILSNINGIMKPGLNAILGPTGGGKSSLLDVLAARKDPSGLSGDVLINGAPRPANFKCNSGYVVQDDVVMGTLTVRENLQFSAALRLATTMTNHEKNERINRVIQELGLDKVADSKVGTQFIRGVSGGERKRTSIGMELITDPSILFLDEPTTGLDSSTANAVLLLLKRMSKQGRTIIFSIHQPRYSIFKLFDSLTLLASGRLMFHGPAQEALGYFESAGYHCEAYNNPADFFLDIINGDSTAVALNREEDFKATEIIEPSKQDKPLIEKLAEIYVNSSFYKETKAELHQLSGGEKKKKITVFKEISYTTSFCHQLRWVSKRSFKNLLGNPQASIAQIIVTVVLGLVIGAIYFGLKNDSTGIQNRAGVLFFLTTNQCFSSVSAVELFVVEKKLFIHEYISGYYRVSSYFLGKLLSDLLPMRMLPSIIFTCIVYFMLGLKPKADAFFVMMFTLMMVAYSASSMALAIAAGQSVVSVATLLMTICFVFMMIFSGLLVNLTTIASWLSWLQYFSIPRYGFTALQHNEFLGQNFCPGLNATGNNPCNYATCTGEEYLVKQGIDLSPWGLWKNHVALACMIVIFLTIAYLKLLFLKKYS
The format is biochemical.

In the next assay the target is T3, RFVT2 (Homo sapiens, UniProt Q9HAB3).
T3 sequence (Q9HAB3 1-445): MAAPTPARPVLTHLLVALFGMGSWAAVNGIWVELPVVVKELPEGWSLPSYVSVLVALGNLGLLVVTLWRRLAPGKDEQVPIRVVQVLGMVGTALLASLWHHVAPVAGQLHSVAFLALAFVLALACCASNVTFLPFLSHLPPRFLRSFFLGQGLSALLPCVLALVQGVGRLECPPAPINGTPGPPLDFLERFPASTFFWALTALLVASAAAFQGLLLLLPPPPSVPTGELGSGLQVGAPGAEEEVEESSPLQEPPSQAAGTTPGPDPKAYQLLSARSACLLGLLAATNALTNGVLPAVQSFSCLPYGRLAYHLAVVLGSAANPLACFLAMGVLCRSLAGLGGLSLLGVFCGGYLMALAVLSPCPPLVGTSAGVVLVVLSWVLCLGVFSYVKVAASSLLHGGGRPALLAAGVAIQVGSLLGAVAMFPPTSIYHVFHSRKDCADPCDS
The format is cell-based. The essentials: as §1

The target in a further assay is T4, OATP1B1 (Homo sapiens, UniProt Q9Y6L6).
T4 sequence (Q9Y6L6 1-691): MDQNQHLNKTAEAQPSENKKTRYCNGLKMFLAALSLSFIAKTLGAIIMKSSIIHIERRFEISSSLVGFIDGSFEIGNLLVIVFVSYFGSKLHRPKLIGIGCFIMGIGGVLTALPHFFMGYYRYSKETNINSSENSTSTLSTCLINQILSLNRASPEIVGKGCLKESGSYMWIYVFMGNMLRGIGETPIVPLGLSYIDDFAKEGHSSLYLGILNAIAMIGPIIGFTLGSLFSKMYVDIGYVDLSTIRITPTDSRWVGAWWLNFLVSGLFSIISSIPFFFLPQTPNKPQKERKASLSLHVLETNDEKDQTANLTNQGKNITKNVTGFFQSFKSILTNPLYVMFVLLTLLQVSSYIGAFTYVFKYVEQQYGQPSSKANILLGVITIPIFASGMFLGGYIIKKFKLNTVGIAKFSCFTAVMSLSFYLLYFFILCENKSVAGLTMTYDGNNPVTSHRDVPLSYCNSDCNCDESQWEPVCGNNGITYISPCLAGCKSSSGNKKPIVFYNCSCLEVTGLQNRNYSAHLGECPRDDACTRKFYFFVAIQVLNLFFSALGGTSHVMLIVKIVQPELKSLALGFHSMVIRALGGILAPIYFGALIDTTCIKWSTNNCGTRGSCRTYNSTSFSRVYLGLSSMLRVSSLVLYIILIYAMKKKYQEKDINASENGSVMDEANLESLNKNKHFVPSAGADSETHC
The format is cell-based. The essentials:
as §1

The target in another assay is T5, OATP1B3 (Homo sapiens, UniProt Q9NPD5).
T5 sequence (Q9NPD5 1-702): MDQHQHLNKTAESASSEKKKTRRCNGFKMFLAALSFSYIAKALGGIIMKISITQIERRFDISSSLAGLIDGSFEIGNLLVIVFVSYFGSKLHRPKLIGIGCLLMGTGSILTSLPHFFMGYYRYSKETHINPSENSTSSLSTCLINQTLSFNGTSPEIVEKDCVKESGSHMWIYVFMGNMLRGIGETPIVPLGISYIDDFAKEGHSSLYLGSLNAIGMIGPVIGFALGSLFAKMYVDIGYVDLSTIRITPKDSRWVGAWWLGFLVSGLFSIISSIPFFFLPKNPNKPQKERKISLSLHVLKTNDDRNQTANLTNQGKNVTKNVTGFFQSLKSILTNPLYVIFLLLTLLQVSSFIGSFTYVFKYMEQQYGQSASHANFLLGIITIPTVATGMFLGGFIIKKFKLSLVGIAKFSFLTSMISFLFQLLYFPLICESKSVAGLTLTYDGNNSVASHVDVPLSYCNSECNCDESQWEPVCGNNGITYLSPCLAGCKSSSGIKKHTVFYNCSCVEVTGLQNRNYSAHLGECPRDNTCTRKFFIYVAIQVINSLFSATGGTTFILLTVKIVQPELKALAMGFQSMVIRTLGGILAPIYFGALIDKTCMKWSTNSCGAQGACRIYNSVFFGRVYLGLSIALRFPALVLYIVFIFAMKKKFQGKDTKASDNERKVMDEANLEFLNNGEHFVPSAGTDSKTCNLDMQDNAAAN
It counts as cell-based. The essentials:
as §1

The test system of the next assay is hepatic BCRP. To be noted: intravenous ceftriaxone as model; cited from earlier work.
In another assay the target is T6, RFVT1 (Homo sapiens, UniProt Q9NWF4).
T6 sequence (Q9NWF4 1-448): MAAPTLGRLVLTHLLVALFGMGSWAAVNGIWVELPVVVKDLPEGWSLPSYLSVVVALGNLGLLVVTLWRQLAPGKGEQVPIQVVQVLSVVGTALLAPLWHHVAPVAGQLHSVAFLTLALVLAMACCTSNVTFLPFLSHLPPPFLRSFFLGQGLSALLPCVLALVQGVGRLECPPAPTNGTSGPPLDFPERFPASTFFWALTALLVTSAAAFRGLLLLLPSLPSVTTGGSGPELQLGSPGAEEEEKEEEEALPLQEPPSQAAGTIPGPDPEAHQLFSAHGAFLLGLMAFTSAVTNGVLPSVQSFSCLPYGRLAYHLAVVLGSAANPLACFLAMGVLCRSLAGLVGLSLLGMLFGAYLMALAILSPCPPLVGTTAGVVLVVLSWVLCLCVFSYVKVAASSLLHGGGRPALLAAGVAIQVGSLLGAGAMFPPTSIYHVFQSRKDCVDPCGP
It counts as cell-based. Summed up: as §1

Regarding `CC1=NN(c2ccc(C)c(C)c2)C(=O)/C1=N\Nc1cccc(-c2cccc(C(=O)O)c2)c1O` [Eltrombopag], the IC50 came out at 26.3 ± 34 µM against RFVT3; 4.9 ± 0.6 µM at BCRP; 28.2 ± 15.7 µM on RFVT2; 1.4 ± 1.2 µM at OATP1B1; 4 ± 3.1 µM at OATP1B3; 44.7 ± 18.3 µM at RFVT1. Further, in the assay on hepatic BCRP, the “Inhibition of hepatic BCRP” value was “does not inhibit”.

In general, IC50 refers to the point on the concentration scale where inhibition reaches its midpoint. Higher therefore signals lower potency.
